≈ marks a conversion by molar mass, not a printed value.

The subject of series [1] is Staphylococcus aureus. As to the kind of experiment: Antimicrobial activity against Staphylococcus aureus ATCC 29213 by broth dilution method. It is filed as functional. A digest of the protocol:
(§1)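 Frozen (−70 °C) stocks grown at 35 °C on Columbia sheep-blood agar, suspended in physiological saline to OD595 0.1, diluted 100×; 2 µL inoculum into 50 µL cation-adjusted Mueller Hinton II broth in 96-well plates. Peptides dissolved in methanol (4 g/L), diluted in water, two-fold serial dilutions in broth (64–1 mg/L). Incubation at 35 °C, 24–48 h; MIC = lowest concentration inhibiting growth.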
Background: In broth dilution the organism is exposed to a series of concentrations in liquid medium.

The test system of series [2] is Staphylococcus aureus. In words: Antimicrobial activity against methicillin-resistant Staphylococcus aureus N133 by broth dilution method. It counts as functional. In short, it runs like this: as §1
Series [3] deals with Staphylococcus aureus. In words: Antimicrobial activity against community acquired methicillin-resistant Staphylococcus aureus isolate 1110301146 by broth dilution method. It counts as functional. A digest of the protocol: as §1
For series [4], the system named is Staphylococcus epidermidis. As to the kind of experiment: Antimicrobial activity against Staphylococcus epidermidis ATCC 12228 by broth dilution method. It is filed as functional. In short, it runs like this:
(§2)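 Stored at −70 °C, grown at 35 °C on Columbia sheep-blood agar, then suspended in physiological saline to OD 0.1 AU at 595 nm and diluted 100× in saline. 2 µL inoculum was added to 50 µL cation-adjusted Mueller Hinton II broth. Peptides in methanol (4 g/L stock) were diluted in water, then two-fold in broth (64–1 mg/L). Incubation was 35 °C for 24–48 h. MIC is the lowest concentration inhibiting growth.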

Series [5] has as its system Staphylococcus aureus. As to the kind of experiment: Antimicrobial activity against methicillin-resistant Staphylococcus aureus ATCC 49775 by broth dilution method. It counts as functional. A digest of the protocol: as §1
In a further series the test system is Bacillus cereus. As to the kind of experiment: Antimicrobial activity against Bacillus cereus ATCC 11778 by broth dilution method. It is filed as functional. A digest of the protocol:
as §2

Series [6] has as its system Staphylococcus aureus. As to the kind of experiment: Antimicrobial activity against methicillin-resistant Staphylococcus aureus isolate 1110301981 by broth dilution method. It is filed as functional. In short, it runs like this: as §1
The next series has as its system Enterococcus faecalis. As to the kind of experiment: Antimicrobial activity against Enterococcus faecalis ATCC 29212 by broth dilution method. It counts as functional. A digest of the protocol: as §2
Series [7] is described as follows: Therapeutic index, concentration required to achieve 100% hemolysis in erythrocyte to MIC for Escherichia coli ATCC 25922. The settings on record: erythrocytes. A digest of the protocol: (§3)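 Therapeutic index was taken as the concentration for 100% haemolysis divided by MIC for the given strain.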
Series [8] concerns Staphylococcus aureus. In words: Antimicrobial activity against methicillin-resistant Staphylococcus aureus N229 by broth dilution method. It is filed as functional. In short, it runs like this:
as §1

In series [9] the test system is Staphylococcus aureus. In words: Antimicrobial activity against methicillin-resistant Staphylococcus aureus ATCC 43300 by broth dilution method. It is filed as functional. A digest of the protocol: as §1
Series [10] in a line: Therapeutic index, concentration required to achieve 100% hemolysis in erythrocyte to MIC for Staphylococcus aureus ATCC 29213. The settings on record: erythrocytes; read-out: Ratio. A digest of the protocol:
as §3

For a further series, the system named is Escherichia coli. As to the kind of experiment: Antimicrobial activity against Escherichia coli ATCC 25922 by broth dilution method. It is filed as functional. A digest of the protocol: as §2
The next series has as its system Pseudomonas aeruginosa. In words: Antimicrobial activity against Pseudomonas aeruginosa ATCC 27853 by broth dilution method. It is filed as functional. A digest of the protocol:
as §2

The nature of series [11]: Toxicity in Erythrocyte assessed as concentration required to achieve 100% hemolysis after 4 hrs. It is filed as cell-based. A digest of the protocol: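 Heparinized fresh blood was centrifuged (1000g, 10 min, 10 °C). Erythrocytes were washed three times in 0.85% saline and diluted to a 1/25 packed volume. Peptides were prepared as a 1.5 mM stock in 30% DMSO/0.5 mM saline and serially two-fold diluted in triplicate rows. 1% Triton-X served as the full-lysis control. Incubation was 37 °C for 4 h, then centrifugation; supernatant was read. Value is the concentration giving 100% lysis.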

One may read the MIC as the lowest concentration found to suppress growth. Lower therefore signals a more susceptible organism. With `CC(C)C[C@@H]1NC(=O)[C@H](CCCN)NC(=O)[C@H](C23CC4CC(CC(C4)C2)C3)NC(=O)[C@H](CCCN)NC(=O)[C@@H]2CCCN2C(=O)[C@@H](Cc2ccccc2)NC(=O)[C@H](CCCN)NC(=O)[C@H](CC23CC4CC(CC(C4)C2)C3)NC(=O)[C@H](CCCN)NC(=O)[C@H](C(C)C)NC(=O)[C@H](CCCN)NC(=O)[C@@H]2CCCN2C(=O)[C@@H](Cc2ccccc2)NC(=O)[C@H](CCCN)NC1=O`, the MIC in the series on Staphylococcus aureus [1] came to 8 µg/mL (≈ 4.49 µM); against Staphylococcus aureus [2], 32 µg/mL (≈ 18 µM); against Staphylococcus aureus [3] it was 16 µg/mL (≈ 8.98 µM); in series [4], 4 µg/mL (≈ 2.24 µM); against Staphylococcus aureus [5], 16 µg/mL (≈ 8.98 µM); in the series on Bacillus cereus, 4 µg/mL (≈ 2.24 µM). Moreover, the MIC against Staphylococcus aureus [6], with Enterococcus faecalis, in the series on Staphylococcus aureus [8], in the series on Staphylococcus aureus [9], against Escherichia coli and in the series on Pseudomonas aeruginosa was 16 µg/mL (≈ 8.98 µM) each time. Moreover, the selectivity ratio in series [7] turned out to be 2; in [10], 3.9. Moreover, the Activity in [11] is 31.3 µM.
In the case of `CC(C)[C@@H]1NC(=O)[C@H](CCCN)NC(=O)[C@@H]2CCCN2C(=O)[C@@H](Cc2ccccc2)NC(=O)[C@H](CCCN)NC(=O)[C@H](CC23CC4CC(CC(C4)C2)C3)NC(=O)[C@H](CCCN)NC(=O)[C@H](C(C)C)NC(=O)[C@H](CCCN)NC(=O)[C@@H]2CCCN2C(=O)[C@@H](Cc2ccccc2)NC(=O)[C@H](CCCN)NC(=O)[C@H](CC23CC4CC(CC(C4)C2)C3)NC(=O)[C@H](CCCN)NC1=O`, the minimum inhibitory concentration (MIC) (in the series with Staphylococcus aureus [1]; in the series on Staphylococcus aureus [2]; against Staphylococcus aureus [3]; in [4]; with Staphylococcus aureus [5]; in the series on Bacillus cereus) was 8 µg/mL (≈ 4.49 µM) each time. Besides, the MIC worked out at 8 µg/mL (≈ 4.49 µM) in the series with Staphylococcus aureus [6]; 8 µg/mL (≈ 4.49 µM) against Enterococcus faecalis; 8 µg/mL (≈ 4.49 µM) in the series on Staphylococcus aureus [8]; 8 µg/mL (≈ 4.49 µM) against Staphylococcus aureus [9]; 32 µg/mL (≈ 18 µM) against Escherichia coli; 8 µg/mL (≈ 4.49 µM) in the series on Pseudomonas aeruginosa. Further, the selectivity ratio in [7] and in series [10] was 3.9 each time. For the same molecule, the Activity in series [11] stood at 31.3 µM.
As to `CC(C)[C@@H]1NC(=O)[C@H](CCCN)NC(=O)[C@@H]2CCCN2C(=O)[C@@H](Cc2ccccc2)NC(=O)[C@H](CCCN)NC(=O)[C@H](CC23CC4CC(CC(C4)C2)C3)NC(=O)[C@H](CCCN)NC(=O)[C@H](C23CC4CC(CC(C4)C2)C3)NC(=O)[C@H](CCCN)NC(=O)[C@@H]2CCCN2C(=O)[C@@H](Cc2ccccc2)NC(=O)[C@H](CCCN)NC(=O)[C@H](CC23CC4CC(CC(C4)C2)C3)NC(=O)[C@H](CCCN)NC1=O`, the MIC against Staphylococcus aureus [1] is 16 µg/mL (≈ 8.54 µM); in the series on Staphylococcus aureus [2], 16 µg/mL (≈ 8.54 µM); against Staphylococcus aureus [3], 32 µg/mL (≈ 17.1 µM); in series [4] it was 4 µg/mL (≈ 2.13 µM); in the series on Staphylococcus aureus [5] it was 16 µg/mL (≈ 8.54 µM); in the series with Bacillus cereus it was 4 µg/mL (≈ 2.13 µM). The MIC with Staphylococcus aureus [6] turned out to be 16 µg/mL (≈ 8.54 µM); in the series on Enterococcus faecalis, 8 µg/mL (≈ 4.27 µM); in the series with Staphylococcus aureus [8], 16 µg/mL (≈ 8.54 µM); against Staphylococcus aureus [9] it was 16 µg/mL (≈ 8.54 µM); in the series with Escherichia coli, 32 µg/mL (≈ 17.1 µM); in the series on Pseudomonas aeruginosa it was 16 µg/mL (≈ 8.54 µM). The selectivity ratio in series [7] and in series [10] was 1 throughout. Besides, the Activity in series [11] came out at 15.6 µM.
With `CC(C)C[C@@H]1NC(=O)[C@H](CCCN)NC(=O)[C@H](C23CC4CC(CC(C4)C2)C3)NC(=O)[C@H](CCCN)NC(=O)[C@@H]2CCCN2C(=O)[C@@H](Cc2ccccc2)NC(=O)[C@H](CCCN)NC(=O)[C@H](CC23CC4CC(CC(C4)C2)C3)NC(=O)[C@H](CCCN)NC(=O)[C@H](C23CC4CC(CC(C4)C2)C3)NC(=O)[C@H](CCCN)NC(=O)[C@@H]2CCCN2C(=O)[C@@H](Cc2ccccc2)NC(=O)[C@H](CCCN)NC1=O`, the MIC worked out at 16 µg/mL (≈ 8.54 µM) with Staphylococcus aureus [1]; 8 µg/mL (≈ 4.27 µM) in the series with Staphylococcus aureus [2]; 8 µg/mL (≈ 4.27 µM) against Staphylococcus aureus [3]; 8 µg/mL (≈ 4.27 µM) in series [4]; 16 µg/mL (≈ 8.54 µM) against Staphylococcus aureus [5]; 4 µg/mL (≈ 2.13 µM) against Bacillus cereus. For the same molecule, the minimum inhibitory concentration (MIC) in the series on Staphylococcus aureus [6] was 8 µg/mL (≈ 4.27 µM); against Enterococcus faecalis, 8 µg/mL (≈ 4.27 µM); with Staphylococcus aureus [8], 8 µg/mL (≈ 4.27 µM); in the series with Staphylococcus aureus [9], 16 µg/mL (≈ 8.54 µM); against Escherichia coli it was 32 µg/mL (≈ 17.1 µM); in the series on Pseudomonas aeruginosa, 16 µg/mL (≈ 8.54 µM). Also, the selectivity ratio in series [7] and in [10] was 1 throughout. The Activity in series [11] is 15.6 µM.

Values taken from ChEMBL document CHEMBL1287679, “Tuning hydrophobicity of highly cationic tetradecameric Gramicidin S analogues using adamantane amino acids” (Bioorg Med Chem, 2010).
